Experiments:
[1] = Toxicity in Wistar rat at 10 mg/kg, po administered via gavage; type: organism-based; settings: in vivo
How it was run: (§1)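 Preliminary test in fasted rats: single oral gavage dose in 40% PEG-400, observed for toxic response.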

OAT1 (SLC22A6) = target: T1, OAT1 (SLC22A6) (Homo sapiens, UniProt Q4U2R8); assay: Inhibition of OAT1 (unknown origin) expressed in HEK293 cells assessed as reduction in 6-CF uptake at 50 uM measured after 5 mins by fluorescence assay relative to control; type: cell-based; settings: HEK293 cells expressing OAT1, probe 6-CF
T1 sequence (Q4U2R8 whole entry): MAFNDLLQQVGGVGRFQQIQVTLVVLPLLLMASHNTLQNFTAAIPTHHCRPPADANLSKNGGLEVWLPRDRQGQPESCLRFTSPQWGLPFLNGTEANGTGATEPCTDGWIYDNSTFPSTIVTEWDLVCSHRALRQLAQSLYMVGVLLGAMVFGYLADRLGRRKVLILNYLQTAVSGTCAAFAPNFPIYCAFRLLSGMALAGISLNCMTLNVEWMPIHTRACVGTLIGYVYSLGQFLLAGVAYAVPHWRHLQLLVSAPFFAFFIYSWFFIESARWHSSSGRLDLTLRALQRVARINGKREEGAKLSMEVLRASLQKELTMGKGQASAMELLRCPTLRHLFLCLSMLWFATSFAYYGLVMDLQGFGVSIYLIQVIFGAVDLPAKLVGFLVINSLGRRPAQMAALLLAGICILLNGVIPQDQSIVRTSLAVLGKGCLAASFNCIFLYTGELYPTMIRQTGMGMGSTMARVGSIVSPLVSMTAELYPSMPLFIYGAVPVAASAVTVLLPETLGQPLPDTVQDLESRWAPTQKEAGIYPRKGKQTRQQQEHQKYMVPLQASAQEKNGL
How it was run: (§2)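 Transfected HEK293 cells stably expressing OAT1 or OAT3, maintained under hygromycin B selection, were seeded on poly-D-lysine plates and grown 24 h. Cells preincubated 5 min at 37 °C in Hepes uptake buffer (pH 7.2), then exposed 5 min to 4 μM 6-CF with compound at 50 μM. Ice-cold stop, PBS wash, Triton lysis. Fluorescence read at 485/528 nm, normalized to BCA protein, in triplicate.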

OAT3 = target: T2, OAT3 (Homo sapiens, UniProt Q8TCC7); assay: Inhibition of OAT3 (unknown origin) expressed in HEK293 cells assessed as reduction in 6-CF uptake at 50 uM measured after 5 mins by fluorescence assay relative to control; type: cell-based; settings: HEK293 cells expressing OAT3, probe 6-CF; how it was run: as §2
T2 sequence (Q8TCC7 whole entry): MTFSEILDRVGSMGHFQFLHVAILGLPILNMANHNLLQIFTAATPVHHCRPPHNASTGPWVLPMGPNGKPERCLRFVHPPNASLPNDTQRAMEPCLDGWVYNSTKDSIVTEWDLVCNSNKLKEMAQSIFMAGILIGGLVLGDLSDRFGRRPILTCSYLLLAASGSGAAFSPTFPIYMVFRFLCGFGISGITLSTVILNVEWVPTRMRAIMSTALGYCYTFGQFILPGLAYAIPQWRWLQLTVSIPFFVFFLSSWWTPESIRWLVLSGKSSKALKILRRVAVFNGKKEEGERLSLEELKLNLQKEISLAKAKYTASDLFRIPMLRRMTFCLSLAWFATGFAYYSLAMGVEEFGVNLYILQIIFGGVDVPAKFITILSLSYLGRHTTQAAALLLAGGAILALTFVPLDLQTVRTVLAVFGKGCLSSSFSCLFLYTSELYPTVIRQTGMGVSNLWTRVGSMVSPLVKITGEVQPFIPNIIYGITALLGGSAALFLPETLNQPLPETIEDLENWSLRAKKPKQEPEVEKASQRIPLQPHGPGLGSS

[2] = target: T3, Organic anion transporter 3 (Homo sapiens, UniProt Q8TCC7); assay: Inhibition of OAT3 (unknown origin) expressed in HEK293 cells assessed as reduction in 6-CF uptake measured after 5 mins by fluorescence assay; type: cell-based; settings: for inhibition (INH): human, hek293, 5 min
T3 sequence (Q8TCC7 whole entry): T2 sequence (Q8TCC7 whole entry)
How it was run: (§3)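 Uptake of 4 μM 6-CF measured over 5 min in stable OAT1- or OAT3-HEK293 cells, in pH 7.2 Hepes buffer at 37 °C with serial dilutions of compound. Lysate fluorescence (485/528 nm) normalized to protein, triplicate. IC50 obtained by nonlinear regression, reported as mean ± SEM.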

[3] = target: T4, Solute carrier family 22 member 6 (Homo sapiens, UniProt Q4U2R8); assay: Inhibition of OAT1 (unknown origin) expressed in HEK293 cells assessed as reduction in 6-CF uptake measured after 5 mins by fluorescence assay; type: cell-based; settings: for inhibition (INH): human, hek293, 5 min; how it was run: as §3
T4 sequence (Q4U2R8 whole entry): T1 sequence (Q4U2R8 whole entry)

[4] = Toxicity in Wistar rat at 20 mg/kg, po administered via gavage; type: organism-based; settings: in vivo; how it was run: as §1
Rattus norvegicus [5] = assay: In vivo inhibition of OAT1 and OAT3 in Wistar rat assesed as increase in furosemide AUC (0 to t) at 20 mg/kg, po administered via gavage pretreated for 5 mins followed by furosemide addition and measured within 10 mins by HPLC analysis; type: functional; parameters: scale not given: the % may be the effect or the level left
How it was run: (§4)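 Rats (5 per group) fasted 12 h, then pretreated by oral gavage with test agent in 40% PEG-400 or vehicle. After 5 min, furosemide 10 mg/kg in saline given by tail vein injection. Orbital sinus blood taken at 2–120 min. Plasma extracted with MeCN containing warfarin internal standard. Furosemide quantified by C18 HPLC with UV detection at 280 nm. AUC0−t calculated.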

Rattus norvegicus [6] = assay: In vivo inhibition of OAT1 and OAT3 in Wistar rat assesed as increase in furosemide AUC (0 to t) at 10 mg/kg, po administered via gavage pretreated for 5 mins followed by furosemide addition and measured within 10 mins by HPLC analysis; type: functional; parameters: scale not given: the % may be the effect or the level left; settings: in the assay text read “at 20 mg/kg” for “at 10 mg/kg”; how it was run: as §4
Rattus norvegicus [7] = assay: In vivo inhibition of OAT1 and OAT3 in Wistar rat assesed as increase in furosemide AUC (0 to t) at 20 mg/kg, po administered via gavage pretreated for 5 mins followed by furosemide addition and measured within 30 mins by HPLC analysis; type: functional; parameters: scale not given: the % may be the effect or the level left; how it was run: as §4
Rattus norvegicus [8] = assay: In vivo inhibition of OAT1 and OAT3 in Wistar rat assesed as increase in furosemide AUC (0 to t) at 10 mg/kg, po administered via gavage pretreated for 5 mins followed by furosemide addition and measured within 30 mins by HPLC analysis; type: functional; parameters: scale not given: the % may be the effect or the level left; settings: in the assay text read “at 20 mg/kg” for “at 10 mg/kg”; how it was run: as §4
Rattus norvegicus [9] = assay: In vivo inhibition of OAT1 and OAT3 in Wistar rat assesed as increase in furosemide AUC (0 to t) at 20 mg/kg, po administered via gavage pretreated for 5 mins followed by furosemide addition and measured within 90 mins by HPLC analysis; type: functional; parameters: scale not given: the % may be the effect or the level left; how it was run: as §4
Rattus norvegicus [10] = assay: In vivo inhibition of OAT1 and OAT3 in Wistar rat assesed as increase in furosemide AUC (0 to t) at 10 mg/kg, po administered via gavage pretreated for 5 mins followed by furosemide addition and measured within 90 mins by HPLC analysis; type: functional; parameters: scale not given: the % may be the effect or the level left; how it was run: as §4

Row | Structure (SMILES) | inhibition at 5 min, 50 µM (OAT1 (SLC22A6)) [%] | inhibition at 5 min, 50 µM (OAT3) [%] | IC50 [2] [µM] | inhibition (INH) [2] | IC50 [3] [µM] | inhibition (INH) [3] | Activity [1] | Activity [4] | Activity (Rattus norvegicus [5]) [%] | Activity (Rattus norvegicus [6]) [%] | Activity (Rattus norvegicus [7]) [%] | Activity (Rattus norvegicus [8]) [%] | Activity (Rattus norvegicus [9]) [%] | Activity (Rattus norvegicus [10]) [%]
1 | CCCN(CCC)S(=O)(=O)c1ccc(C(=O)O)cc1 [PROBENECID] |  |  |  |  |  |  | Non-Toxic |  |  |  |  |  |  | 
2 | C=Cc1cc(C(=O)O)cc2c1CCc1c-2ccc(O)c1C | < 50 | > 50 | 2.8 | Dose-dependent effect |  |  |  |  |  |  |  |  |  | 
3 | C=Cc1cc2c(cc1C(=O)O)CCc1c-2ccc(O)c1C | > 50 | > 50 | 1.3 | Dose-dependent effect | 8.4 | Dose-dependent effect |  | Non-Toxic | 70 | 70 | 62 | 62 | 66 | 66
4 | COc1cc(C(=O)c2ccc(O)c(OC)c2)ccc1O | > 50 | > 50 | 2.3 | Dose-dependent effect | 3.5 | Dose-dependent effect |  |  |  |  |  |  |  | 
5 | C=Cc1cc(C(=O)O)cc2c1-c1ccc(O)c(C)c1CC2 | > 50 | > 50 | 1.1 | Dose-dependent effect | 4.4 | Dose-dependent effect |  |  |  |  |  |  |  | 

Further compounds by falling IC50 [2], results first:

Row | inhibition at 5 min, 50 µM (OAT1 (SLC22A6)) [%] | inhibition at 5 min, 50 µM (OAT3) [%] | IC50 [2] [µM] | inhibition (INH) [2] | IC50 [3] [µM] | inhibition (INH) [3] | Structure (SMILES) | Activity [1] | Activity [4] | Activity (Rattus norvegicus [5]) [%] | Activity (Rattus norvegicus [6]) [%] | Activity (Rattus norvegicus [7]) [%] | Activity (Rattus norvegicus [8]) [%] | Activity (Rattus norvegicus [9]) [%] | Activity (Rattus norvegicus [10]) [%]
6 | > 50 | > 50 | 22.7 |  | 23.3 |  | C=Cc1cc(O)cc2c1-c1ccc(O)c(C)c1CC2 [EFFUSOL] |  |  |  |  |  |  |  | 
7 | > 50 | > 50 | 8.3 | Dose-dependent effect | 43.1 |  | COC(C)c1cc(O)cc2c1-c1ccc(O)c(C)c1CC2 (racemic) |  |  |  |  |  |  |  | 
8 | < 50 | > 50 | 6.5 | Dose-dependent effect |  |  | C=Cc1c(C)c(O)cc2c1-c1ccc(O)c(C)c1CC2 |  |  |  |  |  |  |  | 
9 | > 50 | > 50 | 1.1 | Dose-dependent effect | 18.3 |  | C=Cc1c(C(=O)O)ccc2c1CCc1c-2ccc(O)c1C |  |  |  |  |  |  |  | 

Source: ChEMBL document CHEMBL4480457, “Dihydrophenanthrenes from Juncus effusus as Inhibitors of OAT1 and OAT3” (J Nat Prod, 2019)
